Test results from ChEMBL document CHEMBL1123985, “Oral absorption of cephalosporin antibiotics. 1. Synthesis, biological properties, and oral bioavailability of 7-(arylacetamido)-3-chloro cephalosporins in animals” (J Med Chem, 1988).
Values after ≈ are worked out from the molar mass of the structure shown.

Experiments:
[1] = Area under plasma concentration vs time curve observed in Rhesus monkeys after, iv administration of single 30 mg/kg dose; assay type: ADME, organism-based, Macaca mulatta; set-up: dose 30 mg/kg, route intravenous; conditions: rhesus monkey
Outline: (§1)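 Rhesus monkeys, adult males, six animals per compound, each given drug orally and iv; fasted overnight. Single 30 mg/kg solution doses, by nasogastric tube (in water) or saphenous vein (in isotonic lactated Ringer). Plasma sampled at intervals, frozen at -70 °C, antibacterial activity by microbiological assay. AUC in μg min/mL; oral bioavailability from oral vs iv AUC.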

[2] = Area under plasma concentration vs time curve observed in Rhesus monkeys after oral administration of single 30 mg/kg dose; assay type: ADME, organism-based, Macaca mulatta; set-up: dose 30 mg/kg, route oral; conditions: rhesus monkey; outline: as §1
[3] = test system: Canis familiaris; assay: Area under plasma concentration vs time curve observed in female mongrel dogs after, iv administration of single 15 mg/kg dose; assay type: ADME, organism-based, Canis lupus familiaris; set-up: dose 15 mg/kg, route intravenous; conditions: dog, in vivo
Outline: (§2)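 Six female mongrel dogs (14-23 kg) fasted overnight, bladder catheterized; single 15 mg/kg solution doses by stomach tube (in water, total 500 mL) or cephalic vein (saline or pH 6.0 NaCl/phosphate/acetate buffer). Plasma sampled at intervals; activity by disk-plate agar diffusion against E. coli MB 3804, standards in dog serum or buffer. AUC μg min/mL, mean ± SEM; BA from iv vs po AUC and urinary recovery.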

[4] = test system: Canis familiaris; assay: Area under plasma concentration vs time curve observed in female mongrel dogs after, oral administration of single 15 mg/kg dose; assay type: ADME, organism-based, Canis lupus familiaris; set-up: dose 15 mg/kg, route oral; conditions: dog, in vivo; outline: as §2
[5] = Area under plasma concentration vs time curve observed in rats for 0-3 h; assay type: ADME; set-up: time < 3 hr; conditions: rat
Outline: (§3)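 Rats, jugular vein cannulated (two per group), test compound iv 20 mg/kg; probenecid 100 mg/kg iv 5 min before in treated groups. Heparinized plasma sampled at 5, 20, 40 min and 1, 2, 3 h, assayed microbiologically (B. subtilis agar well). AUC 0-3 h in μg min/mL; half-life in min.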

[6] = Compound was tested for percent of oral bioavailability in mice; 56-74; assay type: ADME, organism-based; conditions: mouse, in vivo, read-out: Bioavailabiility
Outline: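 Male Cox mice given water and liquid diet overnight; 20 mg/kg in saline (2 mg/mL) sc or orally; urine from collection cages plus bladder contents over 2 h; activity by agar well assay with Bacillus subtilis ATCC 6633. Bioavailability from percent dose excreted in urine after oral vs parenteral dosing.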

[7] = Bioavailability in rat; assay type: ADME, organism-based; conditions: in vivo
Outline: (§4)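 Male Wistar rats (200-300 g), jugular-cannulated, upper GI emptied by light cycle; 20 mg/kg in saline (6 mg/mL) sc or orally. Urine collected in wire-bottom cages, assayed by B. subtilis agar well method. Mean ± SD recovery with N and range; bioavailability = oral over mean sc recovery.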

[8] = Mean plasma levels in rats 1 hr after iv administration of 100 mg/kg of probenecid 5 min prior to test compound; assay type: ADME, organism-based; set-up: dose 100 mg/kg, route intravenous; conditions: rat, read-out: Plasma levels; outline: as §3
[9] = Mean plasma levels in rats 2 hr after iv administration of 100 mg/kg of probenecid 5 min prior to test compound; assay type: ADME, organism-based; set-up: dose 100 mg/kg, route intravenous; conditions: rat, read-out: Plasma levels; outline: as §3
[10] = Mean plasma levels in rats 3h after intravenous administration of 20 mg/kg of compound; assay type: ADME, organism-based; set-up: dose 20 mg/kg, route intravenous; conditions: rat, read-out: Plasma levels; outline: as §3
[11] = Mean plasma levels in rats 40 min after iv administration of 100 mg/kg of probenecid 5 min prior to test compound; assay type: ADME, organism-based; set-up: dose 100 mg/kg, route intravenous; conditions: rat, read-out: Plasma levels; outline: as §3
[12] = Mean plasma levels in rats at a time 5 min after iv administration of 100 mg/kg of probenecid 5 min prior to test compound; assay type: ADME, organism-based; set-up: dose 100 mg/kg, route intravenous; conditions: rat, read-out: Plasma levels; outline: as §3
[13] = Mean plasma levels in rats 20 min after iv administration of 100 mg/kg of probenecid 5 min prior to test compound; assay type: ADME, organism-based; set-up: dose 100 mg/kg, route intravenous; conditions: rat, read-out: Plasma levels; outline: as §3
[14] = Oral bioavailability in Rhesus monkey; assay type: ADME, organism-based, Macaca mulatta; conditions: in vivo; outline: as §1
[15] = Oral bioavailability in dog (female mongrel); assay type: ADME, organism-based, Canis lupus familiaris; conditions: in vivo; outline: as §2
[16] = Percent of urinary recovery in rats after, oral administration of single 20 mg/kg dose in solution (N,range); assay type: ADME, organism-based; set-up: dose 20 mg/kg, route oral; conditions: rat, urine, read-out: Recovery; outline: as §4
[17] = Percent of urinary recovery in rats after, sc administration of single 20 mg/kg dose in solution (N,range); assay type: ADME, organism-based; set-up: dose 20 mg/kg, route subcutaneous; conditions: rat, urine, read-out: Recovery; outline: as §4
[18] = Dose in urine (24-h urine excretion) in female mongrel dogs after oral administration of single 15 mg/kg dose; assay type: ADME, organism-based, Canis lupus familiaris; set-up: dose 15 mg/kg, route oral; conditions: dog
Outline: (§5)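 Female mongrel dogs (n=6), bladder catheter; urine collected at intervals after single 15 mg/kg iv or oral solution dose, frozen; antibiotic activity by disk-plate agar diffusion against E. coli MB 3804 with standards in pH 6.0 buffer; percent of dose recovered in urine.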

[19] = Half-life of the compound; assay type: ADME; outline: as §3
[20] = test system: Escherichia coli; assay: Minimum inhibitory concentration against EC14 strain Escherichia coli; assay type: functional
[21] = test system: Klebsiella aerogenes; assay: Minimum inhibitory concentration against EB17 strain of Enterobacter aerogenes; assay type: functional
[22] = test system: Klebsiella pneumoniae; assay: Minimum inhibitory concentration against X68 strain of Klebsiella pneumoniae; assay type: functional
[23] = test system: Salmonella; assay: Minimum inhibitory concentration against X514 strain of Salmonella; assay type: functional
[24] = Minimum inhibitory concentration against N9 strain of Shigella sonnei; assay type: functional
[25] = test system: Staphylococcus epidermidis; assay: Minimum inhibitory concentration against 222 strain of Staphylococcus epidermidis; assay type: functional
[26] = test system: Staphylococcus epidermidis; assay: Minimum inhibitory concentration against Epil strain of Staphylococcus epidermidis; assay type: functional
[27] = test system: Staphylococcus aureus; assay: Minimum inhibitory concentration against S13E strain of Staphylococcus aureus; assay type: functional
[28] = test system: Staphylococcus aureus; assay: Minimum inhibitory concentration against V41 strain of Staphylococcus aureus; assay type: functional
[29] = test system: Staphylococcus aureus; assay: Minimum inhibitory concentration against X1.1 strain of Staphylococcus aureus; assay type: functional
[30] = test system: Streptococcus pyogenes; assay: Minimum inhibitory concentration against Streptococcus pyogenes C203; assay type: functional
[31] = test system: Haemophilus influenzae; assay: Minimum inhibitory concentration against sens CL strain of Haemophilus influenzae; assay type: functional
[32] = test system: Haemophilus influenzae; assay: Minimum inhibitory concentration against res 76 strain of Haemophilus influenzae; assay type: functional
[33] = Dose in urine (24-h urine excretion) in female mongrel dogs after iv administration of single 15 mg/kg dose; assay type: ADME, organism-based, Canis lupus familiaris; set-up: dose 15 mg/kg, route intravenous; conditions: dog; outline: as §5
[34] = test system: Staphylococcus aureus; assay: Minimum inhibitory concentration against 3055 strain of Staphylococcus aureus
[35] = test system: Streptococcus pyogenes; assay: Minimum inhibitory concentration against C203 strain of Streptococcus pyogenes
[36] = test system: Streptococcus pneumoniae; assay: Minimum inhibitory concentration against park strain of Streptococcus pneumoniae
[37] = test system: Streptococcus pneumoniae; assay: Minimum inhibitory concentration against Park strain of Streptococcus pneumoniae

O=C(COc1ccccc1)N[C@@H]1C(=O)N2C(C(=O)O)=C(Cl)CS[C@H]12
AUC [1]: 38000 ng·h/mL
AUC [2]: 5000 ng·h/mL
AUC [3]: 57500 ng·h/mL
AUC [4]: 16700 ng·h/mL
AUC at 3 h [5]: 51400 ng·h/mL
bioavailability [6]: 56%
bioavailability [7]: 23.1%
concentration at 1 h [8]: 18400 ng/mL
concentration at 2 h [9]: 4600 ng/mL
concentration at 3 h [10]: 500 ng/mL
concentration at 40 min [11]: 25200 ng/mL
concentration at 5 min [12]: 66000 ng/mL
concentration at 20 min [13]: 39100 ng/mL
bioavailability [14]: 13.1%
bioavailability [15]: 30%
dose excreted [16]: 10.1%
dose excreted [17]: 43.8%
dose excreted [18]: 18%
half-life [19]: 30 min
MIC [20]: 64 µg/mL (≈ 174 µM)
MIC [21]: > 128 µg/mL
MIC [22]: 128 µg/mL (≈ 347 µM)
MIC [23]: > 128 µg/mL
MIC [24]: > 128 µg/mL
MIC [25]: 0.25 µg/mL (≈ 0.678 µM)
MIC [26]: 4 µg/mL (≈ 10.8 µM)
MIC [27]: 16 µg/mL (≈ 43.4 µM)
MIC [28]: 8 µg/mL (≈ 21.7 µM)
MIC [29]: 0.25 µg/mL (≈ 0.678 µM)
MIC [30]: 0.125 µg/mL (≈ 0.339 µM)
MIC [31]: 1 µg/mL (≈ 2.71 µM)
MIC [32]: 2 µg/mL (≈ 5.42 µM)
dose excreted [33]: 48%
MIC [34]: 0.25 µg/mL (≈ 0.678 µM)
MIC [35]: 0.06 µg/mL (≈ 0.163 µM)
MIC [36]: 0.06 µg/mL (≈ 0.163 µM)
MIC [37]: 0.125 µg/mL (≈ 0.339 µM)
